In publication PMC10772668 (Clinical and Translational Science, 2023):

How the values were obtained:
RIPK1 [1] = biological target: T1, RIPK1 (Homo sapiens, UniProt Q13546); assay: In vitro inhibition of RIPK1 activity in human PBMCs; format: cell-based
T1 sequence (Q13546 1-671): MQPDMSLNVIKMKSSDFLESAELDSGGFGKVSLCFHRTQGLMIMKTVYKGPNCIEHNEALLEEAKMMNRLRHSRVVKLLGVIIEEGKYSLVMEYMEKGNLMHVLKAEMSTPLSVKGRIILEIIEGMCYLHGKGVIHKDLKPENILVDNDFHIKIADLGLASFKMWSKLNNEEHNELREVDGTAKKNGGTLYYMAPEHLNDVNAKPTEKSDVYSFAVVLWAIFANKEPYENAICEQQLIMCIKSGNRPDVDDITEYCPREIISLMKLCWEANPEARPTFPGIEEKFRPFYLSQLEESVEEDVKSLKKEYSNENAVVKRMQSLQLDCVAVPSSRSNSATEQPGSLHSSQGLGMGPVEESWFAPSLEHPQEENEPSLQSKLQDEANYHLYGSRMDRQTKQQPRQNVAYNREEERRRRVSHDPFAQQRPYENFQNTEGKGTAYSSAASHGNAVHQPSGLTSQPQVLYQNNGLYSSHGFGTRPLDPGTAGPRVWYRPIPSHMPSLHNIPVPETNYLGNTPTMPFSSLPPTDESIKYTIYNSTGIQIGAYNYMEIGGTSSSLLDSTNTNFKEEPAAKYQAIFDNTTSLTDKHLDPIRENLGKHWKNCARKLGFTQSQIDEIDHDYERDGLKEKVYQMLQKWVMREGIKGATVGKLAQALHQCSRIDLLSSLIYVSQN

RIPK1 [2] = biological target: T1, RIPK1; assay: In vitro inhibition of RIPK1 activity in iPSC‐derived microglia; format: cell-based
Plasma PK, PK‐CSF = format: in vivo, human; conditions: for CL/F, geometric mean (%CV): after breakfast; for Vd/F: both, human, plasma, oral
In short: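 Open‑label part: single oral 10 or 40 mg dose given about 30 min after breakfast. Plasma was collected predose and at 10 postdose times, one of them coinciding with lumbar‑puncture CSF sampling. Drug was quantified by validated HPLC‑MS (LLOQ 1 ng/mL). CL/F and Vz/F were derived from plasma concentration‑time data and summarised per dose group.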

Plasma PK, MAD = format: in vivo, human; conditions: for half-life: T 1/2z; for Tmax: T max, median (range)
In short: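 Oral capsules were given for 14 days (q.d. or b.i.d.) after an overnight fast of ≥8 h, with 2 h fasting post‑dose. Plasma was sampled predose and at 10–11 postdose times on days 1 and 14, predose on days 2, 3, 5, 7 and 11, and once on days 15–17. Quantification was by HPLC‑MS (LLOQ 1 ng/mL). AUCtau used tau 12 h (b.i.d.) or 24 h (q.d.). Accumulation was assessed by a linear model on log ratio and steady state by a nonlinear model on Ctrough.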

RIPK1 [3] = biological target: T1, RIPK1; assay: pS166‐RIPK1 inhibition in PBMC lysates, SAD; format: in vivo; conditions: SAD all dose groups, from 1 h to at least 5 h postdose
In short: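 After a single fasted oral dose or placebo, blood was collected predose, at 1, 3, 5 and 8 h on day 1, and at 24 h. PBMCs were isolated and autophosphorylated RIPK1 (pS166) quantified in lysates. Percent change from baseline was summarised descriptively as median (Q1–Q3) by dose group and timepoint.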

Safety, TEAEs, SAD = format: in vivo, human
In short: (§1)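 Safety population: all participants exposed to study drug, followed from first dose to the end‑of‑study visit. Assessments covered physical and neurological exams, AEs, SAEs and AESIs (seizure, ALT ≥2×ULN, QTc ≥500 ms, pregnancy, overdose). Lab, vital‑sign and 12‑lead/Holter ECG abnormalities were also recorded. Coding used MedDRA 23.1 (part 1) or 24.0 (part 2), with severity graded 1–4 per FDA guidance. Counts were summarised per dose group, with placebo pooled.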

Safety, TEAEs, PK‐CSF = format: in vivo, human; conditions: for ALT increase (AESI), one participant: PK‐CSF 10 mg
In short: as §1

Safety, TEAEs, MAD = format: in vivo, human
In short: as §1

[4] = Overall safety and tolerability, all study parts; format: in vivo, human
In short: as §1

CC(C)(C(=O)N1CCOc2c(C#N)cncc2C1)C(F)F [SAR443820]
IC50 (RIPK1 [1]): 3.16 nM | IC50 (RIPK1 [2]): 1.6 nM | CL/F, geometric mean (%CV) (Plasma PK, PK‐CSF; PK‐CSF 10 mg single dose): 7.27 (29.7) L/h | CL/F, geometric mean (%CV) (Plasma PK, PK‐CSF; PK‐CSF 40 mg single dose): 8.43 (34.2) L/h | Vd/F (Plasma PK, PK‐CSF; 10 mg): 83.6 L | Vd/F (Plasma PK, PK‐CSF; 40 mg): 97.7 L | Food effect on absorption (Plasma PK, PK‐CSF; capsule in fed conditions vs fasted): no evidence that the extent of absorption was impacted by food | CLss/F, geometric mean (%CV) (Plasma PK, MAD; MAD 10 mg q.d., day 14): 7.08 (25.9) L/h | CLss/F, geometric mean (%CV) (Plasma PK, MAD; MAD 15 mg b.i.d., day 14): 9.16 (30.0) L/h | CLss/F, geometric mean (%CV) (Plasma PK, MAD; MAD 20 mg b.i.d., day 14): 9.27 (24.9) L/h | CLss/F, geometric mean (%CV) (Plasma PK, MAD; MAD 20 mg q.d., day 14): 9.40 (22.2) L/h | Overall accumulation, C max and AUCtau (Plasma PK, MAD; b.i.d. cohorts, day 14 vs day 1): around 1.5 fold | Cmax (Plasma PK, MAD; both, human, plasma, oral, 10 mg, C max, geometric mean (%CV), MAD 10 mg q.d., day 14): 158 ng/mL | half-life (Plasma PK, MAD; both, human, plasma, oral, 10 mg, geometric mean (%CV), MAD 10 mg q.d., day 14): 8.87 h | Tmax (Plasma PK, MAD; both, human, plasma, oral, 10 mg, MAD 10 mg q.d., day 14): 1 h | half-life (Plasma PK, MAD; both, human, plasma, oral, 15 mg, geometric mean (%CV), MAD 15 mg b.i.d., day 14): 7.21 h | Tmax (Plasma PK, MAD; both, human, plasma, oral, 15 mg, MAD 15 mg b.i.d., day 1): 1 h | Tmax (Plasma PK, MAD; both, human, plasma, oral, 15 mg, MAD 15 mg b.i.d., day 14): 1 h | half-life (Plasma PK, MAD; both, human, plasma, oral, 20 mg, geometric mean (%CV), MAD 20 mg b.i.d., day 14): 7.37 h | half-life (Plasma PK, MAD; both, human, plasma, oral, 20 mg, geometric mean (%CV), MAD 20 mg q.d., day 14): 8.53 h | Tmax (Plasma PK, MAD; both, human, plasma, oral, 20 mg, MAD 20 mg b.i.d., day 14): 1 h | Tmax (Plasma PK, MAD; both, human, plasma, oral, 20 mg, MAD 20 mg q.d., day 14): 2 h | Median pS166‐RIPK1 inhibition in PBMC lysates (RIPK1 [3]): greater than 80% | Any TEAE, n (%) (Safety, TEAEs, SAD; SAD 10 mg (n = 6)): 2 (33.3) n (%) | Any grade ≥3 TEAE, n (%) (Safety, TEAEs, SAD; SAD 10 mg (n = 6)): 0 n (%) | Any treatment‐emergent AESI, n (%) (Safety, TEAEs, SAD; SAD 10 mg (n = 6)): 0 n (%) | Any treatment‐emergent SAE, n (%) (Safety, TEAEs, SAD; SAD 10 mg (n = 6)): 0 n (%) | Any TEAE, n (%) (Safety, TEAEs, SAD; SAD 20 mg (n = 6)): 1 (16.7) n (%) | Any grade ≥3 TEAE, n (%) (Safety, TEAEs, SAD; SAD 20 mg (n = 6)): 0 n (%) | Any treatment‐emergent AESI, n (%) (Safety, TEAEs, SAD; SAD 20 mg (n = 6)): 0 n (%) | Any treatment‐emergent SAE, n (%) (Safety, TEAEs, SAD; SAD 20 mg (n = 6)): 0 n (%) | Any TEAE, n (%) (Safety, TEAEs, SAD; SAD 30 mg (n = 6)): 3 (50.0) n (%) | Any grade ≥3 TEAE, n (%) (Safety, TEAEs, SAD; SAD 30 mg (n = 6)): 0 n (%) | Any treatment‐emergent AESI, n (%) (Safety, TEAEs, SAD; SAD 30 mg (n = 6)): 0 n (%) | Any treatment‐emergent SAE, n (%) (Safety, TEAEs, SAD; SAD 30 mg (n = 6)): 0 n (%) | Any TEAE, n (%) (Safety, TEAEs, SAD; SAD 40 mg (n = 6)): 3 (50.0) n (%) | Any grade ≥3 TEAE, n (%) (Safety, TEAEs, SAD; SAD 40 mg (n = 6)): 0 n (%) | Any treatment‐emergent AESI, n (%) (Safety, TEAEs, SAD; SAD 40 mg (n = 6)): 0 n (%) | Any treatment‐emergent SAE, n (%) (Safety, TEAEs, SAD; SAD 40 mg (n = 6)): 0 n (%) | Any TEAE, n (%) (Safety, TEAEs, PK‐CSF; PK-CSF 10 mg (n = 6)): 4 (66.7) n (%) | Any grade ≥3 TEAE, n (%) (Safety, TEAEs, PK‐CSF; PK-CSF 10 mg (n = 6)): 0 n (%) | Any treatment‐emergent AESI, n (%) (Safety, TEAEs, PK‐CSF; PK-CSF 10 mg (n = 6)): 1 (16.7) n (%) | Any treatment‐emergent SAE, n (%) (Safety, TEAEs, PK‐CSF; PK-CSF 10 mg (n = 6)): 0 n (%) | Any TEAE, n (%) (Safety, TEAEs, PK‐CSF; PK-CSF 40 mg (n = 6)): 6 (100.0) n (%) | Any grade ≥3 TEAE, n (%) (Safety, TEAEs, PK‐CSF; PK-CSF 40 mg (n = 6)): 1 (16.7) n (%) | Any treatment‐emergent AESI, n (%) (Safety, TEAEs, PK‐CSF; PK-CSF 40 mg (n = 6)): 0 n (%) | Any treatment‐emergent SAE, n (%) (Safety, TEAEs, PK‐CSF; PK-CSF 40 mg (n = 6)): 1 (16.7) n (%) | ALT increase (AESI), one participant (Safety, TEAEs, PK‐CSF; day 2): 1.5 ULN | ALT increase (AESI), one participant (Safety, TEAEs, PK‐CSF; day 7 (end‐of‐study visit)): 2.4 ULN | Any TEAE, n (%) (Safety, TEAEs, MAD; MAD 10 mg QD (n = 8)): 4 (50.0) n (%) | Any grade ≥3 TEAE, n (%) (Safety, TEAEs, MAD; MAD 10 mg QD (n = 8)): 0 n (%) | Any treatment‐emergent AESI, n (%) (Safety, TEAEs, MAD; MAD 10 mg QD (n = 8)): 0 n (%) | Any treatment‐emergent SAE, n (%) (Safety, TEAEs, MAD; MAD 10 mg QD (n = 8)): 0 n (%) | Any TEAE, n (%) (Safety, TEAEs, MAD; MAD 15 mg BID (n = 8)): 6 (75.0) n (%) | Any grade ≥3 TEAE, n (%) (Safety, TEAEs, MAD; MAD 15 mg BID (n = 8)): 0 n (%) | Any treatment‐emergent AESI, n (%) (Safety, TEAEs, MAD; MAD 15 mg BID (n = 8)): 1 (12.5) n (%) | Any treatment‐emergent SAE, n (%) (Safety, TEAEs, MAD; MAD 15 mg BID (n = 8)): 0 n (%) | Concomitant AST increase, one participant (Safety, TEAEs, MAD; MAD 15 mg b.i.d.): 1.43 ULN | ALT increase (AESI), one participant (Safety, TEAEs, MAD; MAD 15 mg b.i.d., day 9): 2.29 ULN | ALT increase (AESI), one participant (Safety, TEAEs, MAD; MAD 15 mg b.i.d., day 15 (24 h post last dosing)): 2.71 ULN | Any TEAE, n (%) (Safety, TEAEs, MAD; MAD 20 mg BID (n = 8)): 4 (50.0) n (%) | Any grade ≥3 TEAE, n (%) (Safety, TEAEs, MAD; MAD 20 mg BID (n = 8)): 0 n (%) | Any treatment‐emergent AESI, n (%) (Safety, TEAEs, MAD; MAD 20 mg BID (n = 8)): 0 n (%) | Any treatment‐emergent SAE, n (%) (Safety, TEAEs, MAD; MAD 20 mg BID (n = 8)): 0 n (%) | Any TEAE, n (%) (Safety, TEAEs, MAD; MAD 20 mg QD (n = 8)): 3 (37.5) n (%) | Any grade ≥3 TEAE, n (%) (Safety, TEAEs, MAD; MAD 20 mg QD (n = 8)): 0 n (%) | Any treatment‐emergent AESI, n (%) (Safety, TEAEs, MAD; MAD 20 mg QD (n = 8)): 0 n (%) | Any treatment‐emergent SAE, n (%) (Safety, TEAEs, MAD; MAD 20 mg QD (n = 8)): 0 n (%) | Most common AEs ([4]; all study parts): dizziness (SAD) and headache (PK‐CSF and MAD) | Overall tolerability ([4]; healthy participants, single doses up to 40 mg, repeated doses up to 20 mg b.i.d. for 14 days): generally safe and well‐tolerated
